Experimental data reported in PubChem BioAssay AID588760 (Johns Hopkins Ion Channel Center, 2011).

Molecular target: Inward rectifier potassium channel 2 (Mus musculus) (UniProt P35561)
Assay: Kir2.1 channel inhibition, specificity check, SAR follow-up, selectivity assay for KCNK9 inhibitor project, cell-based, FluxOR thallium flux, CRC round 3 (AID 588760)
Settings: Kir2.1-expressing cells, 20 min; series mostly up to 30 µM; thallium flux ratio, lower = inhibition: at the top concentration;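 active means fitted dose response curve and peak inhibition of the Kir2.1 potassium channel above 30% at some dose; inactive means no dose response or no inhibition at any dose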
Summary of the method: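 Times – dye loading 90 min RT, compound 20 min RT pre-stimulus · Test system – Kir2.1-expressing HEK293 cells loaded with FluxOR thallium-sensitive dye · Probe or stimulus – potassium sulfate plus thallium sulfate stimulus, 5x stock 25/7 mM · Dosing – 10-concentration dilution series per compound · Technique – kinetic fluorescence of thallium-sensitive dye · Replication – two or more replicates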

Chain of Inward rectifier potassium channel 2 (Mus musculus) (P35561 whole entry, looked up): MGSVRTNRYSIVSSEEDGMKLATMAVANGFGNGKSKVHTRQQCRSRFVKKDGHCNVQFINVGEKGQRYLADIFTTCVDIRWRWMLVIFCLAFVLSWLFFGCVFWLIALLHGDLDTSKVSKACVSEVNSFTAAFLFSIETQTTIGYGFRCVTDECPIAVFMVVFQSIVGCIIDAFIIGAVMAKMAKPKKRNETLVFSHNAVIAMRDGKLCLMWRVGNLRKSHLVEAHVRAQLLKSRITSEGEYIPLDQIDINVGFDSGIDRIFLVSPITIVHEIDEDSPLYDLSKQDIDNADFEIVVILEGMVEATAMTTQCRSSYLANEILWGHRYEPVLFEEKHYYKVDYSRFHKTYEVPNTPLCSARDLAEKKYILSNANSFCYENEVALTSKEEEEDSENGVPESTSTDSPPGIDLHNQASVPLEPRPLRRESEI

Thallium flux ratio, lower = inhibition, inactive:
CC(C1CC2CCC1C2)N(C)C(=O)c1ccco1 (stereo not drawn) 1.97
CC(C1CC2CCC1C2)n1c(-c2cccs2)n[nH]c1=S (stereo not drawn) 1.23
CC(CC1CC2CCC1C2)n1c(-c2ccco2)n[nH]c1=S (stereo not drawn) 1.05
